ChEMBL document CHEMBL1138735, “Identification of 1,5-naphthyridine derivatives as a novel series of potent and selective TGF-beta type I receptor inhibitors” (J Med Chem, 2004)
One block for each compound: values may come before it.

What was measured:
TGF-beta receptor type-1 [1] = biological target: T1, TGF-beta receptor type-1 (Homo sapiens, UniProt P36897); assay: Binding affinity to Activin A receptor type II-like kinase (ALK5) in fluorescence polarization binding assay; Range is (0.356-4.455)
T1 sequence (P36897 whole entry): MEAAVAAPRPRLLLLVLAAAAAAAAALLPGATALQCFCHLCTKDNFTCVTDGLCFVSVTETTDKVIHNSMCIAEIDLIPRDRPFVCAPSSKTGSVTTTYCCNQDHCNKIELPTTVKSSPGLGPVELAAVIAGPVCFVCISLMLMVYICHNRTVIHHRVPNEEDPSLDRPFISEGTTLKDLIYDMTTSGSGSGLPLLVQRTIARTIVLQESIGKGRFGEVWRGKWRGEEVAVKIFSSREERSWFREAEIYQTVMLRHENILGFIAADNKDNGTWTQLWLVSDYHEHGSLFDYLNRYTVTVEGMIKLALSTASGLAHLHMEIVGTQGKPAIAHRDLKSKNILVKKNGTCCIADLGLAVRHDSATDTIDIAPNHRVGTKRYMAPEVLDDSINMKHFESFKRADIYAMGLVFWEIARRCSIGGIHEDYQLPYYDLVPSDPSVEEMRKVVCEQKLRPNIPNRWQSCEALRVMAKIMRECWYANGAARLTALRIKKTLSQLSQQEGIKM
Summary of the method: (§1)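 Purified recombinant GST-ALK5 (residues 198–503), final 10 nM by active-site titration, in 62.5 mM HEPES pH 7.5, 1 mM DTT, 12.5 mM MgCl2, 1.25 mM CHAPS with 1 nM rhodamine green-labelled ATP-competitive ligand. Test compound added over a concentration series, plate read immediately by fluorescence polarization (ex 485/em 530 nm). Binding pIC50 from concentration–response curves; mean of two or more experiments, 95% confidence limits converted to IC50.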

TGF-beta receptor type-1 [2] = biological target: T1, TGF-beta receptor type-1; assay: Stimulation of Transforming growth factor beta receptor I kinase in HepG2 cells; format: functional, cell-based
TGF-beta receptor type-1 [3] = biological target: T1, TGF-beta receptor type-1; assay: Binding affinity for Activin A receptor type II-like kinase (ALK5) in fluorescence polarization binding assay
Summary of the method: (§2)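 Purified recombinant GST-ALK5 (residues 198–503), final 10 nM by active-site titration, in 62.5 mM HEPES pH 7.5, 1 mM DTT, 12.5 mM MgCl2, 1.25 mM CHAPS with 1 nM rhodamine green-labelled ATP-competitive ligand. Test compound added over a concentration range; plates read immediately for fluorescence polarization (ex 485/em 530 nm). Binding pIC50 from concentration–response curves; means of two or more experiments, mean pIC50 converted to IC50, with 95% confidence limits.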

TGF-beta receptor type-1 [4] = biological target: T1, TGF-beta receptor type-1; assay: Binding affinity to Activin A receptor type II-like kinase (ALK5) in fluorescence polarization binding assay; Range is (1.375-9.154); summary of the method: as §1
TGF-beta receptor type-1 [5] = biological target: T1, TGF-beta receptor type-1; assay: Binding affinity to Activin A receptor type II-like kinase (ALK5) in fluorescence polarization binding assay; Range is (5.326-22.574); summary of the method: as §1
TGF-beta receptor type-1 [6] = biological target: T1, TGF-beta receptor type-1; assay: Binding affinity to Activin A receptor type II-like kinase (ALK5) in fluorescence polarization binding assay; Range is (3.221-19.588); summary of the method: as §2
MAP kinase p38 [7] = biological target: T2, MAP kinase p38 (Homo sapiens, UniProt O15264+Q15759+Q16539+P53778); assay: Displacement of ATP from p38 MAP kinase by fluorescence polarization assay; format: protein assay
Summary of the method: (§3)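 p38 MAP kinase binding measured by fluorescence polarization: displacement of a fluorescently labelled ATP-competitive inhibitor by a compound concentration series gives a binding IC50. Runs were duplicated or repeated as three separate experiments; 95% confidence limits on pIC50 were converted to IC50 limits.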

TGF-beta receptor type-1 [8] = biological target: T1, TGF-beta receptor type-1; assay: Binding affinity to Activin A receptor type II-like kinase (ALK5) in fluorescence polarization binding assay; Range is (0.864-3.661); summary of the method: as §2
TGF-beta receptor type-1 [9] = biological target: T1, TGF-beta receptor type-1; assay: Binding affinity to Activin A receptor type II-like kinase (ALK5) in fluorescence polarization binding assay; Range is (0.289-3.621); summary of the method: as §2
[10] = biological target: Proto-oncogene tyrosine-protein kinase LCK (Mus musculus, UniProt P06240); assay: Inhibition of p56 Lck tyrosine kinase binding in HTRF assay
[11] = biological target: Mitogen-activated protein kinase kinase kinase 11 (Homo sapiens, UniProt Q16584); assay: Inhibition of MLK3 kinase binding in fluorescence polarization assay
[12] = biological target: Ribosomal protein S6 kinase alpha-5 (Homo sapiens, UniProt O75582); assay: Inhibition of MSK-1 kinase binding in fluorescence polarization assay
[13] = biological target: T3, Tyrosine-protein kinase ITK/TSK (Homo sapiens, UniProt Q08881)
T3 sequence (Q08881 whole entry): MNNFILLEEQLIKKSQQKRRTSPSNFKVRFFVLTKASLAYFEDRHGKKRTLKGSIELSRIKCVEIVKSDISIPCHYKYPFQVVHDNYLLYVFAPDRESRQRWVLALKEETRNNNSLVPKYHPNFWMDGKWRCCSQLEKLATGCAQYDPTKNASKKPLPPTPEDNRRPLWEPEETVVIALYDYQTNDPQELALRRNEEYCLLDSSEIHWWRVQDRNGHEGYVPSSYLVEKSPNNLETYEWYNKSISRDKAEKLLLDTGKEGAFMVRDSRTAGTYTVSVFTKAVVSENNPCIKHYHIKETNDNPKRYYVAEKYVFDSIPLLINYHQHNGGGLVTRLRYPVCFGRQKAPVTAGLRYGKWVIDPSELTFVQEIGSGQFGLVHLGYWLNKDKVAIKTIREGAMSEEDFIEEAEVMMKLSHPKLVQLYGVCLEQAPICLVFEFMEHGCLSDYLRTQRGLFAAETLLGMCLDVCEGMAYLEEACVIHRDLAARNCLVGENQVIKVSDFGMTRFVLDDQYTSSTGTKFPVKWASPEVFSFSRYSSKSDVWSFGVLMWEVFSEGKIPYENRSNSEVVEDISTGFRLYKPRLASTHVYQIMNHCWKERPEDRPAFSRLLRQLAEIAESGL

[14] = biological target: Serine/threonine-protein kinase B-raf (Homo sapiens, UniProt P15056); assay: Inhibition of Protein kinase Raf-B binding in fluorescence polarization assay
[15] = biological target: Mitogen-activated protein kinase 8 (Homo sapiens, UniProt P45983); assay: Inhibition of c-Jun N-terminal kinase 1-alpha 1 binding in fluorescence polarization assay
[16] = biological target: Mitogen-activated protein kinase 10 (Homo sapiens, UniProt P53779); assay: Inhibition of c-Jun N-terminal kinase 3-alpha binding in HTRF assay
TGF-beta receptor type-1 [17] = biological target: T1, TGF-beta receptor type-1
TGF-beta receptor type-1 [18] = biological target: T1, TGF-beta receptor type-1; assay: Binding affinity to Activin A receptor type II-like kinase (ALK5) in fluorescence polarization binding assay; Range is (2.423-6.540); summary of the method: as §2
TGF-beta receptor type-1 [19] = biological target: T1, TGF-beta receptor type-1; assay: Binding affinity to Activin A receptor type II-like kinase (ALK5) in fluorescence polarization binding assay; Range is (0.038-0.042); summary of the method: as §1
TGF-beta receptor type-1 [20] = biological target: T1, TGF-beta receptor type-1; assay: Inhibition of recombinant Activin A receptor type II-like kinase (ALK5) expressed in baculovirus/Sf9 cells; format: cell-based
TGF-beta receptor type-1 [21] = biological target: T1, TGF-beta receptor type-1; remark: listed apart in the source
MAP kinase p38 [22] = biological target: T2, MAP kinase p38; assay: Displacement of ATP from Mitogen-activated protein kinase p38 in fluorescence polarization assay; Range is (0.208-1.155); summary of the method: as §3
TGF-beta receptor type-1 [23] = biological target: T1, TGF-beta receptor type-1; assay: Binding affinity to Activin A receptor type II-like kinase (ALK5) in fluorescence polarization binding assay; Range is (0.029-0.032)
TGF-beta receptor type-1 [24] = biological target: T1, TGF-beta receptor type-1; remark: listed apart in the source
MAP kinase p38 [25] = biological target: T2, MAP kinase p38; assay: Displacement of ATP from Mitogen-activated protein kinase p38 in fluorescence polarization assay; Range is (0.242-0.545); summary of the method: as §3
TGF-beta receptor type-1 [26] = biological target: T1, TGF-beta receptor type-1; assay: Binding affinity to Activin A receptor type II-like kinase (ALK5) in fluorescence polarization binding assay; Range is (0.783-1.764); summary of the method: as §1
TGF-beta receptor type-1 [27] = biological target: T1, TGF-beta receptor type-1; assay: Binding affinity to Activin A receptor type II-like kinase (ALK5) in fluorescence polarization binding assay; Range is (0.021-0.042); summary of the method: as §1

Sequence of Serine/threonine-protein kinase B-raf (P15056 whole entry): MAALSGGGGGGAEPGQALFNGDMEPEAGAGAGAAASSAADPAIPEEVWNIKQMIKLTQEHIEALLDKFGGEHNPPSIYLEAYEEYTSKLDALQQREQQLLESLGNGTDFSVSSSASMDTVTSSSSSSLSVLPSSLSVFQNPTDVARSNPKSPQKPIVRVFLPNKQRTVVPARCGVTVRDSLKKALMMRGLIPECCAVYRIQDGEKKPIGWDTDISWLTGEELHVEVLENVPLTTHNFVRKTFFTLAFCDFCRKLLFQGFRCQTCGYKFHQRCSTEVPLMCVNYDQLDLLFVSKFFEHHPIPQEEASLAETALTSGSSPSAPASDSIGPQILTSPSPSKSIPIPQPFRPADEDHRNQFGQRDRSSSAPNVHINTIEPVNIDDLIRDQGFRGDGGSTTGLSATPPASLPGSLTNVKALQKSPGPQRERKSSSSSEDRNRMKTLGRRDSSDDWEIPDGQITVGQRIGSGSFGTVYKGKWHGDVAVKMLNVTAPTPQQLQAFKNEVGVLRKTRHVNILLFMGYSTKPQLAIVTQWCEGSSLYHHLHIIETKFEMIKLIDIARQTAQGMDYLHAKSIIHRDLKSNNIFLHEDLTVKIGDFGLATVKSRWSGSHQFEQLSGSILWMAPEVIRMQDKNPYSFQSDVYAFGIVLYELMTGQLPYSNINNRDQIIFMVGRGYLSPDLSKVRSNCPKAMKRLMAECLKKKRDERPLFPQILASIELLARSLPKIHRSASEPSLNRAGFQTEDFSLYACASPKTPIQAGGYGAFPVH
Sequence of Proto-oncogene tyrosine-protein kinase LCK (P06240 whole entry): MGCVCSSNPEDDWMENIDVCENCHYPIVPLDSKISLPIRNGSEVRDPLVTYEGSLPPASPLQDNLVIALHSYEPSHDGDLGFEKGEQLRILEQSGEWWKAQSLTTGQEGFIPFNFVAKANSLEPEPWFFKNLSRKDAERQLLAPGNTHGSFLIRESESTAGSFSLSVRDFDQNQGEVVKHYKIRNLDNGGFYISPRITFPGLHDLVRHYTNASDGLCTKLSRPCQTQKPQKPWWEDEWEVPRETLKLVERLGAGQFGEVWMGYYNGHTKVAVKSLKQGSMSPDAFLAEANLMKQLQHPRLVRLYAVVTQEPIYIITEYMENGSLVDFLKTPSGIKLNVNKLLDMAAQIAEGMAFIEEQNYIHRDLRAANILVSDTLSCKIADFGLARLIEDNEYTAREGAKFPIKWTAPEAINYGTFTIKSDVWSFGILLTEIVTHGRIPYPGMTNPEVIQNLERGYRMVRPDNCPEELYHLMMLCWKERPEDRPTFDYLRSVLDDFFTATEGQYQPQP
Sequence of Mitogen-activated protein kinase 8 (P45983 whole entry): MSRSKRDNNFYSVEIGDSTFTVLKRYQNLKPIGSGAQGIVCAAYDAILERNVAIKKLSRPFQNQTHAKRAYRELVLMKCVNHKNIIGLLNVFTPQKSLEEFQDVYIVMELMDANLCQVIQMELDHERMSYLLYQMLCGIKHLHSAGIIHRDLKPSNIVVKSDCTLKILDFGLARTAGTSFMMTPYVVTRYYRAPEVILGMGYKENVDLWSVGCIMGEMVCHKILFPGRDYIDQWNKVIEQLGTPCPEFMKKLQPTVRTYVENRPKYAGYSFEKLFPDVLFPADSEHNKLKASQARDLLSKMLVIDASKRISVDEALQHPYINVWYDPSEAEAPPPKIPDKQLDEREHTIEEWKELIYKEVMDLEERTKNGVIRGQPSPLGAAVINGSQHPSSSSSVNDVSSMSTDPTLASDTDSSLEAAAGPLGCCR
Sequence of Mitogen-activated protein kinase 10 (P53779 whole entry): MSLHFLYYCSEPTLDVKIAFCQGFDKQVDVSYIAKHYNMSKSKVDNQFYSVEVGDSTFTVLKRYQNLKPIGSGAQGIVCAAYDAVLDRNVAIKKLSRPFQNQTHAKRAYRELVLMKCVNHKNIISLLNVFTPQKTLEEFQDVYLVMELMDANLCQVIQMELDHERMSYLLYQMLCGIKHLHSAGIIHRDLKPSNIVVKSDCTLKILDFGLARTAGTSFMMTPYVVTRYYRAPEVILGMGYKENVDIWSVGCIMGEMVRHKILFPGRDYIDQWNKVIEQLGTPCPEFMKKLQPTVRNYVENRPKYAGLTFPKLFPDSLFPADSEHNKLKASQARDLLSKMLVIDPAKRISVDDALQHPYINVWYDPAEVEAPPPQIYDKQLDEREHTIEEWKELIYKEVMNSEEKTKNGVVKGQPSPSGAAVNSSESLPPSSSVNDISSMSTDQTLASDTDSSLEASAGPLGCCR
Sequence of Mitogen-activated protein kinase kinase kinase 11 (Q16584 whole entry): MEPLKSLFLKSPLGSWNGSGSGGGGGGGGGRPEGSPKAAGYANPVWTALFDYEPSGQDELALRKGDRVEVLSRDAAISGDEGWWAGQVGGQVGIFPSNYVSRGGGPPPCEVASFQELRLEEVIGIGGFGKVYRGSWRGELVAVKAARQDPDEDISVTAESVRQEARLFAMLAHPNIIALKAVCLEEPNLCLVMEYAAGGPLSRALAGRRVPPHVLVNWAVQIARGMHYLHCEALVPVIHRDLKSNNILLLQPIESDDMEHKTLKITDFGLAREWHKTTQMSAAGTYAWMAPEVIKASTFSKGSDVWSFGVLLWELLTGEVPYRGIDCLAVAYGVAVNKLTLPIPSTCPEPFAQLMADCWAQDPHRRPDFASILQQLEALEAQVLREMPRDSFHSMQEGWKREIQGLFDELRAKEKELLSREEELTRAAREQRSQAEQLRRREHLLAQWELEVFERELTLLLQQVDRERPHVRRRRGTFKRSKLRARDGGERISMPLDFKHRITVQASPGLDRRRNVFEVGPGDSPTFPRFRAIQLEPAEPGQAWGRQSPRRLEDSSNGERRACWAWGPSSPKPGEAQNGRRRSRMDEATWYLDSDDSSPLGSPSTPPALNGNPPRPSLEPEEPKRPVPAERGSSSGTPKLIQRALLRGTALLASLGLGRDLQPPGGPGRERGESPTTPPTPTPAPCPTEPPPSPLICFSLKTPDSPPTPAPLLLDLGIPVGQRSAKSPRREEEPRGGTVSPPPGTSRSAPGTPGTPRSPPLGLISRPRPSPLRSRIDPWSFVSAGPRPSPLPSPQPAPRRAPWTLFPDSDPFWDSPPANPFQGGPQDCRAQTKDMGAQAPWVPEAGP
Sequence of Ribosomal protein S6 kinase alpha-5 (O75582 whole entry): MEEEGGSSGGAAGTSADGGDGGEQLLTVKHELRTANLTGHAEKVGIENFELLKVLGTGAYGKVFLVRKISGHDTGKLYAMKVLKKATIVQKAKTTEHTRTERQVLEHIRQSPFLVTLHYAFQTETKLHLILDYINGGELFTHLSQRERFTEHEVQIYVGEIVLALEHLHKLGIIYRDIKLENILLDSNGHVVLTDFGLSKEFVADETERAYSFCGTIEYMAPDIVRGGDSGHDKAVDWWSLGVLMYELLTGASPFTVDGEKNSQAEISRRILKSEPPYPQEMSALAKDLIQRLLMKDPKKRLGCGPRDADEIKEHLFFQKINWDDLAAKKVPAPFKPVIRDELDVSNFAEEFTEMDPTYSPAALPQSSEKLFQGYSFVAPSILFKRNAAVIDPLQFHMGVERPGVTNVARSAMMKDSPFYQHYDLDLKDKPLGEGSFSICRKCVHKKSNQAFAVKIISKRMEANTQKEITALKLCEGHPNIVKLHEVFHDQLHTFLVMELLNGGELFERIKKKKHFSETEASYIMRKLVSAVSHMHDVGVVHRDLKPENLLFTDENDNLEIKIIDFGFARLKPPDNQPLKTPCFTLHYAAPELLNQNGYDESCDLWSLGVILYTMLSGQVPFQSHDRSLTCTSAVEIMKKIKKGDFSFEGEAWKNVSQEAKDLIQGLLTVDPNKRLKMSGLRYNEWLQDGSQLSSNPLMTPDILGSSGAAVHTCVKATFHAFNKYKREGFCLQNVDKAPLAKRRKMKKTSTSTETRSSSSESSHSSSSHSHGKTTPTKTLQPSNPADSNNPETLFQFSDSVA

SMILES: Nc1nc(-c2ccccn2)c(-c2ccnc3ncccc23)s1
IC50 (TGF-beta receptor type-1 [6]): 7940 nM
IC50 (TGF-beta receptor type-1 [2]): > 10000 nM

SMILES: Cc1cccc(-c2nc(N)sc2-c2ccc3ncccc3n2)n1
IC50 (MAP kinase p38 [7]): > 16000 nM

SMILES: Nc1nc(-c2ccc(Cl)cn2)c(-c2ccnc3ccccc23)s1
IC50 (TGF-beta receptor type-1 [2]): > 10000 nM
IC50 (TGF-beta receptor type-1 [8]): 1770 nM

SMILES: Nc1nc(-c2cc(Cl)ccn2)c(-c2ccnc3ccccc23)s1
IC50 (TGF-beta receptor type-1 [9]): 1020 nM
IC50 (TGF-beta receptor type-1 [2]): > 10000 nM

SMILES: Cc1ccc(-c2nc(N)sc2-c2ccnc3ccccc23)nc1
IC50 (TGF-beta receptor type-1 [2]): > 10000 nM
IC50 (TGF-beta receptor type-1 [3]): > 10000 nM

SMILES: Cc1cccc(-c2n[nH]cc2-c2ccc3ncccc3n2)n1 [GW786460X]
IC50 [10]: > 16000 nM
IC50 [11]: > 16000 nM
IC50 [12]: > 16000 nM
IC50 [13]: > 16000 nM
IC50 [14]: > 16000 nM
IC50 [15]: > 16000 nM
IC50 [16]: > 16000 nM

SMILES: Cc1ccc2nccc(-c3sc(N)nc3-c3ccccn3)c2n1
IC50 (TGF-beta receptor type-1 [17]): 380 nM
IC50 (TGF-beta receptor type-1 [2]): 260 nM

SMILES: Nc1nc(-c2cccnc2)c(-c2ccnc3ccccc23)s1
IC50 (TGF-beta receptor type-1 [18]): 3980 nM
IC50 (TGF-beta receptor type-1 [2]): > 10000 nM

SMILES: Nc1nc(-c2ccc(F)cc2)c(-c2ccc3ncccc3n2)s1 [GW785804X]
IC50 (TGF-beta receptor type-1 [21]): 40 nM
IC50 (MAP kinase p38 [22]): 490 nM
IC50 (TGF-beta receptor type-1 [2]): 30 nM
IC50 (TGF-beta receptor type-1 [20]): 10 nM

SMILES: Nc1nc(-c2cccc(Cl)c2)c(-c2ccc3ncccc3n2)s1 [GW780159X]
IC50 (TGF-beta receptor type-1 [24]): 20 nM
IC50 (MAP kinase p38 [25]): 360 nM
IC50 (TGF-beta receptor type-1 [2]): 10 nM
IC50 (TGF-beta receptor type-1 [20]): 10 nM

More lines, now with the values ahead:

IC50 (TGF-beta receptor type-1 [1]): 1250 nM
IC50 (TGF-beta receptor type-1 [2]): 6670 nM
SMILES: Nc1nc(-c2ccccc2F)c(-c2ccnc3ccccc23)s1

IC50 (TGF-beta receptor type-1 [2]): > 10000 nM
IC50 (TGF-beta receptor type-1 [3]): > 10000 nM
SMILES: COc1ccccc1-c1nc(N)sc1-c1ccnc2ccccc12

IC50 (TGF-beta receptor type-1 [2]): > 10000 nM
IC50 (TGF-beta receptor type-1 [4]): 3540 nM
SMILES: Nc1nc(-c2ccccn2)c(-c2ccc3ccccc3n2)s1

IC50 (TGF-beta receptor type-1 [2]): > 10000 nM
IC50 (TGF-beta receptor type-1 [5]): 11000 nM
SMILES: Nc1nc(-c2ccccn2)c(-c2cccc3ccccc23)s1

IC50 (TGF-beta receptor type-1 [2]): > 10000 nM
IC50 (TGF-beta receptor type-1 [3]): > 10000 nM
SMILES: CCOc1ccc2nc(-c3sc(N)nc3-c3ccccn3)ccc2n1

IC50 (TGF-beta receptor type-1 [19]): 40 nM
IC50 (TGF-beta receptor type-1 [2]): 120 nM
IC50 (TGF-beta receptor type-1 [20]): 20 nM
IC50 (MAP kinase p38 [7]): > 16000 nM
SMILES: Nc1nc(-c2ccccn2)c(-c2ccc3ncccc3n2)s1 [GW693481X]

IC50 (TGF-beta receptor type-1 [23]): 30 nM
IC50 (TGF-beta receptor type-1 [2]): 50 nM
IC50 (TGF-beta receptor type-1 [20]): 19 nM
IC50 (MAP kinase p38 [7]): > 16000 nM
SMILES: c1ccc(-c2n[nH]cc2-c2ccc3ncccc3n2)nc1

IC50 (TGF-beta receptor type-1 [2]): 6580 nM
IC50 (TGF-beta receptor type-1 [26]): 1170 nM
SMILES: Nc1nc(-c2nccs2)c(-c2ccnc3ccccc23)s1

IC50 (TGF-beta receptor type-1 [2]): 220 nM
IC50 (TGF-beta receptor type-1 [27]): 30 nM
SMILES: Cc1ccnc2ccc(-c3sc(N)nc3-c3ccccn3)nc12
